Test results: ChEMBL document CHEMBL4513216, “Probing the Open Global Health Chemical Diversity Library for Multistage-Active Starting Points for Next-Generation Antimalarials” (ACS Infect Dis, 2020)

assay: Toxicity liver stage against HepG2, at 10uM; format: cell-based; design: test concentration 10 uM, cell line HepG2-A16-CD81EGFP; conditions: human, HepG2-A16-CD81EGFP cells; read-out: INHIBITION
How it was run: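 Uninfected HepG2-A16-CD81EGFP cells, 3 × 10^3 per well, 1536-well, plated on prespotted compound at 10 μM final, parasite-free screening media added to match infected plates; puromycin 10 μM positive, DMSO 0.5% negative; run in parallel with 48 h PbLuc assay at 37 °C, 5% CO2; viability by CellTiter-Glo luminescence, normalized to controls.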

Row | Compound | cytotoxicity at 10 µM
1 | COC(=O)COn1c(SCC(=O)OC)nc2ccccc2c1=O | -8.38%
2 | Cc1ncc(CN(C)C(=O)Nc2cccc(N3CCOC3=O)c2)s1 | 5.31%
3 | O=c1cc(CNCc2ccc3c(c2)OCO3)nc2ccc(Br)cn12 | -2.62%
4 | CC(C)CS(=O)(=O)Nc1ccc([C@H]2OCC(=O)N[C@@H]2CO)cc1 | 2.79%
5 | CC[C@H]1CN2CC[C@H]1C[C@@H]2CNC(=O)Nc1cccc(C#N)c1 | -0.201%
6 | CCOCCCNC(=O)C1(C)CCC(=O)N1c1cc(OC)ccc1OC (centres undefined) | 0.957%
7 | Cc1ccc2snc(C(=O)N3CCN(C(=O)NCCC(C)C)CC3)c2c1 | -0.964%
8 | CC(O)CN1CCC(=O)N(Cc2ccccc2)Cc2ccccc21 (centres undefined) | -3.37%
9 | COCC(O)CN1CCC(=O)N(CC=C(C)C)Cc2ccccc21 (centres undefined) | 1.87%
10 | O=c1c(NCCNCCO)c(N2CCN(Cc3ccccc3)CC2)c1=O | -5.9%
11 | O=C(Cn1cnc2sccc2c1=O)NCCCc1nnc2ccccn12 | 5.84%
12 | COc1ccc(CCC(=O)NCc2cc(C)on2)cc1 | -56.4%
13 | COC(=O)CN1N=C(C(=O)N2CCCC2)S(=O)(=O)c2ccccc21 | -8.25%
14 | COc1cc(OC)cc(C(=O)NCC(c2cccn2C)N2CCCC2)c1 (centres undefined) | 11.2%
15 | COc1cccc(NC(=O)NCC(C)(O)CCSC)c1OC (centres undefined) | 0.253%
16 | CCc1cc(=O)n(CCNC(=O)Nc2ccc(OC(F)(F)F)cc2)cn1 | -0.898%
17 | CC(C)(C)c1cc(=O)n2c(n1)SCC(C(=O)NCc1cccs1)C2 (centres undefined) | 12.9%
18 | COCCN(Cc1ccoc1)C(=O)c1ccccc1OC | 6.28%
19 | O=C(c1ccccn1)N1CCN(c2cnnc(N3CCCC3)c2)CC1 | 4.74%
20 | FC1(F)CCNCC12CCN(c1ccccn1)C2 (centres undefined) | -0.31%
21 | Cc1nccc([C@@H]2C[C@H]3CN(S(=O)(=O)c4ccccc4)C[C@H]3O2)n1 | 1.32%
22 | CC(C)CO[C@@H]1CC[C@H]2[C@H]1OCCN2S(=O)(=O)C1CC1 | 4.04%

Row | Compound | cytotoxicity at 10 µM
23 | CC(=O)c1cn(CCC(=O)NCCC(=O)O)c2ccccc12 | 7.13%
24 | CC(C)CC1SCC(=O)Nc2c1cnn2-c1ccc(F)cc1 (centres undefined) | 6.82%
25 | CCOC(=O)c1sc(NC(=O)CN(C)S(C)(=O)=O)c(C#N)c1C | 16.6%
26 | COCCO[C@H]1CCN(C(=O)c2cc(C)on2)[C@H]1Cc1ccccc1 | 8.22%
27 | COc1ccc(CCNC(=O)Cn2ncc3c2c(C)nn3C)cc1 | 8.93%
28 | Cc1ccc(NC(=O)CN2CCOCC2)c(F)c1 | 5.76%
29 | CN1CCCC1CCNC(=O)c1ccccc1-n1cc(CN)cn1 (centres undefined) | 3.44%
30 | COc1nc2cc(C)ccc2cc1CN(C)Cc1n[nH]c2c1CCCC2 | 4.03%
31 | CCN1CCCC(O)(c2nc(C)c(CCOc3ccccc3Cl)s2)CC1 (centres undefined) | -26.2%
32 | O=C(Cn1cc(Cl)cn1)N1CCCC(c2ccn[nH]2)C1 (centres undefined) | -22.5%
33 | O=C(O)c1cccc(CN2CCC(c3ccnc4ccnn34)CC2)c1 | -16.2%
34 | CNc1cc(C2CCCN(S(=O)(=O)c3cn[nH]c3)C2)ccn1 (centres undefined) | -24%
35 | CC(C)n1ccnc1CN1CCCC1c1cccc(-n2ccnc2)n1 (centres undefined) | -25.1%
36 | CC(=O)N1CCC(Cc2cncc(-c3c(C)n[nH]c3C)n2)C1 (centres undefined) | -19.4%
37 | COc1ccc(C2Nc3cc(Cl)ccc3C3=NCCN32)cc1O (centres undefined) | -31.1%
38 | O=C(Cc1ccsc1)N1CCCC(c2cc(C(F)F)n3ncnc3n2)C1 (centres undefined) | -20.7%
39 | CC(=O)Nc1nc(C2CCN(C(C)=O)CC2)cs1 | 4.3%
40 | COCCN(Cc1ccco1)c1ncc(C#N)cc1Cl | -2.66%
41 | CN1CCC(N(Cc2ccco2)S(=O)(=O)c2ccc(Cl)cc2)CC1 | -1.1%
42 | Cc1ccc(CN(c2cc(C)nc3nc(C(F)(F)F)nn23)C2CC2)cc1 | -4.12%
43 | CC(C)Cc1cc(C(=O)N2CCCN(c3cccnn3)CC2)[nH]n1 | -10.5%
44 | O=C(c1sccc1-n1cnnn1)N1CCC2(CCCCC2)CC1 | 9.09%

Row | Compound | cytotoxicity at 10 µM
45 | CC(CC(=O)c1ccccc1)NC(=O)c1ccon1 (centres undefined) | -10.7%
46 | Fc1cccnc1N1CCC(NCc2cccc3cn[nH]c23)C1 (centres undefined) | 13.6%
47 | COc1ccc(C(=O)CCC(=O)NCc2ncc(C)s2)cc1F | -11.8%
48 | Cc1nnc(CN2CCC(Oc3ccc(F)cc3)CC2)o1 | -11.8%
49 | Cc1csc(CNc2cccc(OCCN3CCCC3)c2)n1 | -4.49%
50 | Cn1cnc2cc(C(=O)NS(=O)(=O)c3ccc(F)cc3)ccc21 | -8.95%
51 | Cc1cc(N2CCC(NC(C)Cc3ccsc3)CC2)nc(C)n1 (centres undefined) | -7.73%
52 | CS(=O)(=O)CCSCc1cc(F)cc2cccnc12 | -1.46%
53 | CCC(NC(=O)CNCC(F)(F)F)c1cc(F)ccc1F (centres undefined) | -4.56%
54 | Cc1cc(C)n(C2CN(CCc3ccccn3)C2)n1 | 3.65%
55 | OCCN1CCN(CCOCC(F)(F)F)CC1 | -4.47%
56 | O=C(c1ccc(O)c(Cl)c1)N(Cc1ccncc1)C1CC1 | -8.99%
57 | COc1ccccc1CN(C)c1nc2c(cnn2C)c(=O)[nH]1 | 40.6%
58 | O=C(NCCCc1ccc(O)cc1)C1(O)Cc2ccccc2C1 | 1.6%
59 | O=C(NC1CCS(=O)(=O)C1)c1sccc1-c1ccc(F)cc1 (centres undefined) | 8.14%
60 | COc1cccc(CNC(=O)C(c2cccc(F)c2)N2CCOCC2)c1 (centres undefined) | -6.24%
61 | Cc1ccc(CN(C)C(=O)CN2CC(n3cccn3)C2)o1 | -0.0582%
62 | CCS(=O)(=O)N1CC[C@H](OC)[C@@H]1Cc1ccncc1 | 5.43%
63 | Cc1noc(C)c1CN1CC[C@H]2C[C@@H](c3nccs3)O[C@@H]2C1 | -5.33%
64 | CCCc1cc(C(=O)N2Cc3cnc(C(C)(C)C)nc3C2)ccn1 | -0.807%
65 | CCOC(=O)CCCNc1nc(C(C)(C)C)nc2c1cnn2C | -0.627%
66 | Cc1cccnc1CC(C)Nc1ncc(C)c(N(C)C)n1 (centres undefined) | 12.1%

Row | Compound | cytotoxicity at 10 µM
67 | Cc1n[nH]c(C)c1-c1cc(-c2cc[nH]c2)nc(N)c1C#N | 2.41%
68 | CN(Cc1ccccc1)c1cnn(CC2COCCO2)c(=O)c1 (centres undefined) | -12.4%
69 | Cc1ccccc1OCC(=O)N1CCOC2(CNCCOC2)C1 (centres undefined) | -2.96%
70 | CCC(C)N1CCC(Oc2ccc(C(=O)NCCN(C)C)cc2Cl)CC1 (centres undefined) | -2.09%
71 | Cc1cc(C)n(C2CN(C(=O)CN3C(=O)CSc4ccccc43)C2)n1 | -6.53%
72 | CCn1nc(C)c(CN2CCC(c3ccc(C(=O)O)cc3)C2)c1C (centres undefined) | 4.22%
73 | CC(C)Cc1cc(CNc2nc(-c3cccnc3)nc3c2CNC3)no1 | 1.95%
74 | Cn1ccnc1CN1C[C@@H](CN2CCCCCC2)[C@@H](CO)C1 | -2.63%
75 | CCC[C@H]1CN(Cc2cncn2C)C[C@@H]1NC(=O)C1(COC)CCC1 | -8.26%
76 | CC(C)NS(=O)(=O)c1cc(C(=O)O)cc(-n2cc3c(n2)CCC3)c1 | 3.19%
77 | O=C(O)[C@@H]1CN(Cc2c[nH]c(CC3CCCC3)n2)C[C@H]1c1ccccn1 | 3.86%
78 | Cc1cccc(C(=O)N2CC(=O)N(c3ccccc3Cl)CC2C)n1 (centres undefined) | -7.25%
79 | Cc1cccnc1CN1CCN(C(=O)c2cnn(C(C)C)c2)CC1 | 0.616%
80 | CC(=O)Nn1c(C)cc(CN2CCC(c3ccncc3)CC2)c1C | 4.61%
81 | CCn1ncnc1CN1CCC(CNC(=O)c2cccc(C)c2)C1 (centres undefined) | -2.59%
82 | CN(C)C[C@@H]1CN(C(=O)CCC2CCCC2)C[C@@H]1CO | -2.94%
83 | OCCNc1cc(N2CCC(n3cc(C4CCCC4)nn3)CC2)ncn1 | -9.72%
84 | CCn1ncc(C(=O)N2CCN(CC3CCCO3)CC2)c1C (centres undefined) | -11.6%
85 | Cc1cc(CN(C)C(=O)C2CC(=O)N(Cc3cccnc3)C2)on1 (centres undefined) | 2.95%
86 | COCCNc1nc2c(c(NCCc3cccs3)n1)CCNCC2 | 3.96%
87 | Cc1oc(-c2ccsc2)nc1CN1CC[C@@H]2CCCC[C@H]2C1 | 7.16%
88 | NC(=O)c1csc(N2CCCC(c3n[nH]c(=O)n3-c3ccccc3)C2)n1 (centres undefined) | 8.84%

Row | Compound | cytotoxicity at 10 µM
89 | Cc1nonc1CN(C)CC1(O)CCCN(CCC2CCCCC2)C1=O (centres undefined) | 49.4%
90 | Cc1cccnc1CNCC1(O)CCCN(Cc2ccc(F)cc2)C1=O (centres undefined) | -12.3%
91 | COc1ccccc1C1(C(=O)NCCN2CCCCC2)CCOCC1 | -10.3%
92 | CCc1ccc(C(=O)O)cc1S(=O)(=O)Nc1ccc2c(c1)OCCO2 | -4.07%
93 | Cc1ccc(NC2CCN(C(=O)Cc3c(C)noc3C)CC2)nn1 | -8.13%
94 | Cc1cnn(CCNCc2csc(-c3ncccn3)n2)c1 | -7.48%
95 | Cc1nc(C)n(CC2CCCCN2Cc2nc(-c3ccoc3)no2)n1 (centres undefined) | 1.98%
96 | Cc1csc(C(Cc2ccsc2)NC(=O)CN(C)Cc2ccccn2)n1 (centres undefined) | 0.258%
97 | O[C@]1(c2ccccn2)CC[C@@H]2CN(Cc3cccc4ncccc34)C[C@@H]21 | -2.09%
98 | CC(=O)N1CC(=O)N(c2ccccc2)CC12CCN(CC1CC1)C2 (centres undefined) | 4.45%
99 | Cn1nc(C2CCN(C(=O)Cc3ccsc3)CC2)c2cccnc21 | -4.9%
100 | CN(C)CCN1CCCC12CCCN(C(=O)c1cccnc1)C2 (centres undefined) | -0.95%
101 | Cc1ccc2c(n1)N(Cc1csc(C)n1)CCN(C1CCOC1)C2 (centres undefined) | 9.28%
102 | O=C(NC1CC1)C1=CC2(CCN(CCO)CC2)c2ccccc21 | 1.41%
103 | CC(C)NC(=O)[C@H]1C[C@@H]2[C@@H](C1)OCCN2Cc1cccnc1 | 2.39%
104 | CS(=O)(=O)N1CCCC12CCN(Cc1nccs1)CC2 | 8.1%
105 | c1cnc(N2CCC3(CCN(CC4CCCC4)CC3)C2)nc1 | 0.845%
106 | COc1cccc(CN2C[C@@H]3COC[C@]3(COCc3ccncc3)C2)c1 | 3.52%
107 | CC(C)NC(=O)N1CC[C@@H](N(C)C)[C@@H]1Cc1ccncc1 | 5.53%
108 | Cc1ccc(CN2CCC(O)(Cn3ccc4ncccc43)CC2)o1 | -31.2%
109 | c1ccc(COC2C[C@@H]3CN(Cc4cncnc4)C[C@@H]3C2)cc1 (some centres undefined) | -40%
